High-throughput results: PubChem BioAssay, Broad Institute
Glyco luc inh – increase of ERlucT glycosylation luciferase signal, primary screen, N-linked glycosylation inhibitor project, D54 ERlucT cells, luminescence, set 2; D54 ERlucT glycosylation luciferase reporter, 24 h; percent of 100 nM tunicamycin response; reporter increase, % at 12.5 µM; 0.23% of 360,000 active; AID 588692, 2011;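 active = mean luciferase reporter signal, scaled so untreated is 0 and the glycosylation-blocking control 100, at or above a set limit in every replicate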;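 also: luciferase carries N-glycosylation sites so blocking glycosylation raises the light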
Env fusion inh – inhibitors of HIV-1 Env-driven cell-cell fusion, primary screen, HeLa-JRFL effector, CEM21 target cells, luciferase; inhibition, % at 12.3 µM; 1.1% of 360,000 active; AID 651610, 2012;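 active = mean replicate inhibition score of at least 50 and every replicate individually at or above 50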
Rtt109 HAT inh – inhibitors of C. albicans Rtt109/Vps75 HAT, primary screen, biochemical, ThioGlo CoA-SH fluorescence, plate reader. Histone acetyltransferase RTT109 (Candida albicans (strain SC5314 / ATCC MYA-2876)), …. purified Rtt109/Vps75, 4 h. inhibition, % at 34.9 µM. 0.16% of 330,000 active. AID 540336, 2011;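 active = inhibition of at least 50% in every replicate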
PglD DTNB – C. jejuni PglD acetyltransferase inhibitors, primary screen, biochemical, DTNB colorimetric, single point | UDP-N-acetylbacillosamine N-acetyltransferase PglD (Campylobacter jejuni) | purified PglD enzyme, DTNB colorimetric CoA detection | inhibition, % at 12.5 µM | 0.098% of 360,000 active; in the data active = inhibition above about 16%, passing the limit was not always enough
SR-BI DiI inh – inhibitors of SR-BI mediated HDL lipid uptake, primary screen, ldlA[mSR-BI] cells, fluorescence, single point; Scavenger receptor class B member 1 (Mus musculus), Q61009; ldlA[mSR-BI] CHO cells, DiI-HDL uptake fluorescence, 3 h; inhibition, % at 12.5 µM; 0.96% of 320,000 active; AID 488896, 2010;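 active = mean replicate inhibition of at least 70% and a set share of replicates each scoring 70 or more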
Target sequence (Q61009 whole entry, looked up): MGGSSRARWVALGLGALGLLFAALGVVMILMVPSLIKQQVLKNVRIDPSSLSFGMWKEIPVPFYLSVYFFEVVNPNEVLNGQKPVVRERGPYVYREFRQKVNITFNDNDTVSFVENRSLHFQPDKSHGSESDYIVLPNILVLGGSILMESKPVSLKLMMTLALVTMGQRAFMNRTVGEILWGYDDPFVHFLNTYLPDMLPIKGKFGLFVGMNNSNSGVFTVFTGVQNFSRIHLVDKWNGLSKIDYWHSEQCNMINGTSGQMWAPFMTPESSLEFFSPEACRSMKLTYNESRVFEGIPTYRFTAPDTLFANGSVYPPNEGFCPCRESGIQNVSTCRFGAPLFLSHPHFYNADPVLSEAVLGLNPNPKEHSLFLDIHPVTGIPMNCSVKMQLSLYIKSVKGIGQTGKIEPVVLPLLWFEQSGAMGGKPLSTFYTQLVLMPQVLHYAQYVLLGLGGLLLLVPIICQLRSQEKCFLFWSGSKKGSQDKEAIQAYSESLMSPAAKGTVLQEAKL
SR-BI DiI-HDL act – activators of SR-BI mediated DiI-HDL uptake, primary screen, ldlA[mSR-BI] CHO cells, DiI fluorescence | activation, % at 12.5 µM | AID 504775, 2011 | 3 h; 100 = double the neutral-control signal | 0.096% of 320,000 active;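 active = mean replicate activation of at least 60% and every replicate at or above 60%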
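Test system: SR-BI-overexpressing, LDLR-lacking CHO cells; Medium: Ham's F12 with 0.5% BSA, HEPES 25 mM, pH 7.4; Schedule: 3 h, 37 °C; Technique: bottom-read fluorescence, 550/595 nm.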
Numbers stand for hits; n = inactive; x = no result given; [ ] = another dose, or the depositor's remark. An excerpt weighted towards active compounds, which were near 1.9% of everything screened.

SMILES	Glyco luc inh	Env fusion inh	Rtt109 HAT inh	PglD DTNB	SR-BI DiI inh	SR-BI DiI-HDL act
CC(=O)Nc1ccc(C(=O)N/N=C/c2ccccc2OCc2ccccc2)cc1	41.0	n	n	n	79.4	n
Cc1ccc(NC(=O)c2cccc(C(=O)Nc3ccc(C)c(C)c3)n2)cc1C	n	n	n	n	75	n
O=C(C[C@@H]1CC[C@H]2[C@@H](COC[C@@H](O)CN2Cc2ccc(Oc3ccccc3)cc2)O1)N1CCN(c2ccccc2)CC1	x	59[16.7 µM]	x	n	x	x
CO[C@@H]1CN(C)C(=O)c2cc(NC(C)=O)ccc2OC[C@H](C)N(CC2CC2)C[C@H]1C	x	x	x	n	x	x
CCC(c1nnnn1Cc1ccco1)N(CCc1ccccc1)Cc1cc2cc(C)ccc2[nH]c1=O (stereo not given)	n	x	n	n	n	n
Cc1[nH]c2ccccc2c1C(=O)CSc1nc2cc(S(=O)(=O)N3CCCCC3)ccc2o1	x	65	n	n	n	n
C[C@@H]1CN([C@@H](C)CO)C(=O)Cc2cc(NC(=O)CCCN(C)C)ccc2O[C@H]1CN(C)C(=O)Nc1ccc(F)cc1	x	x	x	n	x	x
NC(=O)c1sc2nc3c(c(-c4ccco4)c2c1N)CCCC3	n	57	n	n	x	x
O=C(Nc1ccc2oc(-c3ccncc3)nc2c1)c1ccc2c(c1)OCCO2	n	n	57.2	x	x	x
C[C@@H]1CCCCO[C@H](CN(C)Cc2ccccc2)[C@H](C)CN([C@H](C)CO)C(=O)c2cc(NC(=O)Cc3ccccc3)ccc2O1	x	n	x	n	x	x
CCOC(=O)c1ccc(N=c2sc(C(=O)OC)cc(=O)n2Cc2ccco2)cc1	55.8	n	n	n	n	n
CNC(=O)c1cc(NC(=O)CCn2nc(-c3ccc(C)cc3)c3ccccc3c2=O)ccc1OC	n	62	x	n	x	x
COc1ccc2sc3cccc(NCCN(C)C)c3c(=O)c2c1	139.7	n	x	x	x	x
O=[N+]([O-])c1ccc(O)c(/C=N/NC(=S)Nc2ccc(Cl)cc2Cl)c1	n	n	n	n	104.7	n
COc1cc(OC)cc(-c2sc3ccc(OC)cc3c2C#CCO)c1	n	n	n	n	78.7	n
N#Cc1sc2nc3c(c(-c4ccco4)c2c1N)CCCC3	n	x	n	n	x	x
C[C@@]12C(=O)N(Cc3ccco3)CC(=O)N1[C@H]1c3ccccc3OC[C@@H]1[C@@H]2c1ccccc1	n	84.2	n	n	n	n
CCOC(=O)Cn1c(S(=O)(=O)Cc2ccccc2Cl)nc(-c2ccccc2)c1-c1ccccc1	n	x	n	n	n	n
O=C(Nc1ccc2oc(-c3ccncc3)nc2c1)c1ccc2c(c1)OCO2	n	n	n	x	n	n
Cc1ccc(NC2CC(=O)N(c3cccc([N+](=O)[O-])c3)C2=O)cc1 (stereo not given)	n	n	n	x	83	n
Cc1ccc(C(=O)CCS(=O)(=O)c2ccc(Br)cc2)cc1	n	n	n	n	n	n
C[C@H](CO)N1C[C@H](C)[C@H](CN(C)C(=O)Nc2cccc3ccccc23)Oc2ccc(NC(=O)CCC(F)(F)F)cc2C1=O	x	n	x	n	x	x
CCOC(=O)c1c(C)oc2c(F)c(F)c(F)c(F)c2c1=O	31	x	n	n	n	n
COc1ccc(-c2noc(CCC(=O)O)n2)cc1	n	n	n	x	n	n
